In one test the test system is MCF7. In words: Growth inhibition of human MCF7 cells after 72 hrs by MTT assay. Type of test: functional. Conditions: MCF7, 72 h. The gist of the method:
(§1)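 Cells kept in DMEM with 10% FBS, glutamine, penicillin/streptomycin at 37 °C, 5% CO2; plated in duplicate at 2500–4000 cells/well, dosed 24 h later during log growth. After 72 h drug exposure, MTT read at 540 nm. […] Assays in triplicate, standard error reported.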
A general note: Formazan colour is commonly taken as a measure of viable cells.

Another test deals with A-431. In words: Growth inhibition of human A431 cells after 72 hrs by MTT assay. Type of test: functional. Particulars: A-431, 72 h. The gist of the method:
as §1

Test [1] is described as follows: Growth inhibition of human U87 cells after 72 hrs by MTT assay. It is filed as functional, U-87MG ATCC. Conditions: U-87 MG. The gist of the method: as §1
Test [2] in a line: Growth inhibition of human SJ-G2 cells after 72 hrs by MTT assay. Type of test: functional. Particulars: SJ-G2, 72 h. Summed up:
as §1

Test [3] in a line: Growth inhibition of human MIA cells after 72 hrs by MTT assay. It is filed as functional. Summed up: as §1
Test [4] in a line: Growth inhibition of mouse SMA cells after 72 hrs by MTT assay. Type of test: functional. The gist of the method: as §1
The next test concerns A2780. As to the kind of experiment: Growth inhibition of human A2780 cells after 72 hrs by MTT assay. It is filed as functional. Particulars: A2780, 72 h. The gist of the method: as §1
Test [5] can be described thus: Growth inhibition of human BE(2)-C cells after 72 hrs by MTT assay. It is filed as functional. Summed up:
as §1

In another test the test system is DU-145. In words: Growth inhibition of human DU145 cells after 72 hrs by MTT assay. Particulars: DU-145, 72 h. Type of test: functional. The gist of the method: as §1
Test [6] can be described thus: Growth inhibition of human H460 cells after 72 hrs by MTT assay. Type of test: functional. Conditions: NCI-H460, 72 h. Summed up: as §1
The subject of the next test is HT-29. In words: Growth inhibition of human HT-29 cells after 72 hrs by MTT assay. Type of test: functional. Particulars: HT-29, 72 h. The gist of the method:
as §1

The results in this text go back to ChEMBL document CHEMBL3596100, “The synthesis and biological activity of novel anthracenone-pyranones and anthracenone-furans” (Bioorg Med Chem, 2015).

One may read the GI50 as the concentration that inhibits growth by half. Low readings indicate greater sensitivity of the cells, high ones lower sensitivity of the cells.

Take `C=C(C)c1cc(=O)c2c(C)cc3c(c2o1)C(=O)c1c(O)cccc1C3=O`: the GI50 worked out at 1.4 µM in the test with MCF7; 1.8 µM in the test with A-431; 3.4 µM in test [1]; 4.7 µM in test [2]; 2 µM in [3]; 1.7 µM in test [4]. The GI50 was 1.6 µM in the test on A2780; 5.9 µM in test [5]; 1.5 µM in the test with DU-145; 3.9 µM in test [6]; 1.6 µM in the test on HT-29.

On to `Cc1cc2c(c3oc(=O)c([Si](C)(C)C)cc13)C(=O)c1c(OC(C)C)cccc1C2=O`, for which the GI50 with MCF7 is 13 µM; in the test with A-431, 19 µM; in test [1], 19 µM; in [2], 14 µM; in test [3] it was 11 µM; in test [4], 11 µM. The GI50 in the test on A2780 came to 13 µM; in [5] it was 28 µM; in the test on DU-145, 27 µM; in [6] it was 21 µM; in the test with HT-29, 11 µM.

Consider `Cc1cc2c(c3oc(C(C)O)cc13)C(=O)c1c(O)cccc1C2=O` (stereo not drawn), for which the GI50 in the test with MCF7 came to 21 µM; in the test on A-431 it was 9 µM; in [1] it was 20 µM; in test [2], 17 µM; in [3], 15 µM; in [4] it was 12 µM. Also, the GI50 with A2780 came to 7.3 µM; in test [5], 19 µM; in the test on DU-145, 28 µM; in test [6] it was 17 µM; in the test on HT-29, 13 µM.

`Cc1cc2c(c3oc(C(C)O)cc13)C(=O)c1c(OC(C)C)cccc1C2=O` (stereo not drawn): the GI50 with MCF7 was determined as 24 µM; in the test on A-431, 19 µM; in test [1], 35 µM; in test [2], 14 µM; in test [3], 19 µM; in test [4], 29 µM. For the same compound, the GI50 came out at 16 µM in the test with A2780; 20 µM in test [5]; 28 µM with DU-145; 17 µM in [6]; 24 µM with HT-29.

With `CC(=O)c1cc2c(C)cc3c(c2o1)C(=O)c1c(O)cccc1C3=O`, the GI50 with MCF7 stood at 2.1 µM; with A-431, 4.8 µM; in test [1] it was 5.5 µM; in [2], 1.8 µM; in test [3], 9.5 µM; in [4], 1.5 µM. The GI50 stood at 2 µM with A2780; 2.9 µM in test [5]; 2 µM in the test on DU-145; 9.6 µM in test [6]; 4.7 µM in the test with HT-29.

With `CCc1cc(=O)c2c(C)cc3c(c2o1)C(=O)c1c(OC)cccc1C3=O`, the GI50 was found to be 4.1 µM in the test on MCF7; 5.7 µM in the test on A-431; 14 µM in test [1]; 4.3 µM in test [2]; 5.4 µM in [3]; 6.5 µM in test [4]. The GI50 in the test on A2780 was found to be 5.3 µM; in [5] it was 4.1 µM; in the test on DU-145 it was 4.8 µM; in test [6], 4.8 µM; with HT-29, 4.5 µM.

For `CC(=O)c1cc2c(C)cc3c(c2o1)C(=O)c1c(OC(C)C)cccc1C3=O`, the GI50 in the test on MCF7 worked out at 3.5 µM; with A-431, 5.8 µM; in test [1] it was 8.4 µM; in test [2], 2.2 µM; in [3], 9.7 µM; in [4], 2.3 µM. Moreover, the GI50 with A2780 turned out to be 5 µM; in [5] it was 4.6 µM; with DU-145 it was 1.9 µM; in test [6] it was 17 µM; with HT-29, 9.7 µM.

As to `Cc1cc2c(c3oc(=O)c(C(C)(C)O)cc13)C(=O)c1c(OC(C)C)cccc1C2=O`, the GI50 with MCF7 came to 20 µM; in the test on A-431, 19 µM; in test [1], 30 µM; in [2], 14 µM; in test [3], 23 µM; in test [4], 30 µM. Besides, the GI50 in the test with A2780 was 28 µM; in [5] it was 27 µM; in the test on DU-145, 40 µM; in test [6], 22 µM; in the test with HT-29, 30 µM.
